What was measured:
[1] = Antiproliferative activity against human HaCaT cells assessed as [3H]thymidine incorporation at 5 uM after 24 hrs; type: cell-based
HaCaT [2] = test: Inhibition of PGE2 production in human HaCaT cells at 5 uM after 24 hrs by RIA; type: functional
Neutrophil [3] = test: Inhibition of TPA-induced ROS production in human neutrophils at 5 uM by chemiluminescence; type: functional
HaCaT [4] = test: Cytotoxicity against human HaCaT cells assessed as plasma membrane integrity damage at 5 uM; type: cell-based
In short: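 Membrane damage in treated HaCaT keratinocytes was measured as LDH leakage into the culture medium, read as A550nm (mU), with compounds at 5 µM. Results are mean ± SEM; ANOVA followed by Dunnett's t-test.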

HaCaT [5] = test: Antiproliferative activity against human HaCaT cells assessed as [3H]thymidine incorporation after 24 hrs; type: cell-based
In short: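 HaCaT keratinocytes were grown in DMEM with 10% FCS, penicillin and streptomycin at 37 °C and 5% CO₂. Cells were seeded at 4 × 10⁴/well for 24 h, then the medium was replaced and compounds or vehicle (1% EtOH) added for 24 h. Cells were pulsed 6 h with methyl-³H-thymidine (1 µCi/mL), and incorporation was counted by scintillation. %I at 5 µM; IC₅₀ from ≥4 concentrations (n = 6); mean ± SEM.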

[6] = tested on: Radical scavenging activity; test: Antioxidant activity assessed as DPPH free radical scavenging activity after 30 mins by assay in solution
Neutrophil [7] = test: Inhibition of TPA-induced ROS production in human neutrophils by chemiluminescence; type: functional, cell-based
HaCaT [8] = test: Inhibition of PGE2 production in human HaCaT cells after 24 hrs by RIA; type: functional, cell-based

Row | SMILES | inhibition at 24 h, 5 µM [1] | inhibition at 5 µM (HaCaT [2]) | inhibition at 5 µM (Neutrophil [3]) | Activity (HaCaT [4]) | IC50 (HaCaT [5]) | IC50 [6] | IC50 (Neutrophil [7]) | IC50 (HaCaT [8])
1 | CC1=CCC[C@H]2[C@](C)(CC3=CC(=O)C=C(NCCc4c[nH]c5ccccc45)C3=O)[C@@H](C)CC[C@]12C | 33.3% | 47.1% | 25.2% |  |  |  |  | 
2 | CC1=CCC[C@H]2[C@](C)(CC3=CC(=O)C(NCCc4c[nH]c5ccccc45)=CC3=O)[C@@H](C)CC[C@]12C | 36.7% | 50.4% | 26.7% |  |  |  |  | 
3 | CNC1=CC(=O)C(C[C@]2(C)[C@@H](C)CC[C@]3(C)C(C)=CCC[C@@H]23)=CC1=O | 33.5% | 54.8% | 37.8% |  |  |  |  | 
4 | O=C1c2c(O)cccc2Cc2cccc(O)c21 [ANTHRALIN] | 73.8% |  | 31.2% | 59% | 2900 nM |  |  | 
5 | CC1=CCC[C@H]2[C@](C)(Cc3cc(O)ccc3O)[C@@H](C)CC[C@]12C [AVAROL] | 18.9% | 4.9% | 71.7% |  |  | 18000 nM | 3600 nM | 
6 | COc1cc2ccc(=O)oc2c(O)c1O [FRAXETIN] |  |  | 76.4% |  |  |  | 1000 nM | 
7 | CS(=O)(=O)Nc1ccc([N+](=O)[O-])cc1OC1CCCCC1 [NS-398] |  | 93.8% |  |  |  |  |  | 10 nM

Source: ChEMBL document CHEMBL1148217, “Potential antipsoriatic avarol derivatives as antioxidants and inhibitors of PGE(2) generation and proliferation in the HaCaT cell line” (J Nat Prod, 2004)
